This is an account of results in ChEMBL document CHEMBL3414517, “Synthesis and structure-activity relationship study of a new series of selective σ(1) receptor ligands for the treatment of pain: 4-aminotriazoles” (J Med Chem, 2015).

For one data set, the species on record is Cavia porcellus. Nature of the data set: Displacement of [3H]-DTG from sigma 2 receptor in guinea pig brain membrane at 1 uM after 120 mins by liquid scintillation counting. It counts as cell membranes. The procedure, abridged:
(§1)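 Guinea pig brain membranes (200 μg) with 10 nM [³H]-DTG in 50 mM Tris-HCl pH 8, σ1R masked by 400 nM (+)-SKF10047; 25 °C, 120 min; 10 μM haloperidol for non-specific binding. Filtered, washed 3× ice-cold 50 mM Tris-HCl pH 7.4, scintillation counted.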
For orientation: In a radioligand displacement assay an active substance lowers the binding of a labelled ligand.

The target in data set [1] is Sigma non-opioid intracellular receptor 1 (Homo sapiens, UniProt Q99720). The experiment in a line: Displacement of [3H](+)-pentazocine from human sigma 1 receptor transfected in HEK293 cells after 120 mins by liquid scintillation counting. It counts as cell-based.
Data set [2] in a line: Displacement of [3H]-DTG from sigma 2 receptor in guinea pig brain membrane after 120 mins by liquid scintillation counting. It is filed as cell membranes, Cavia porcellus. In outline: as §1
Data set [3] is described as follows: Dissociation constant, pKa of the compound. It counts as physicochemical. The procedure, abridged:
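pKa calculated in silico with ACDLABS 9.0.3.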

A short description of data set [4]: Lipophilicity, log P of the compound. Particulars: octanol/water. It is filed as physicochemical. The procedure, abridged: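 clogP calculated with ChemDraw Ultra 10.0.3.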
Data set [5] is described as follows: Intrinsic clearance in human liver microsomes assessed as per mg of protein at 10 uM. It counts as ADME. Particulars: read-out: CLH. (In general: Liver microsomes are a subcellular fraction often used to study metabolism.)
In data set [6] the test system is Mus musculus. Nature of the data set: Antinociceptive activity against formalin-induced pain in CD1 mouse assessed as reduction in mean licking and biting time at 80 mg/kg, po administered 30 mins before fomalin injection measured during second phase of 15 to 30 mins after formalin challenge. It is filed as functional. The procedure, abridged:
(§2)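 Male CD1 mice, 6–8 weeks; 20 μL of 2.5% formalin (0.92% formaldehyde) injected i.pl. into right hind paw midplantar surface. Vehicle 0.5% HPMC or compound given i.p. or p.o. (10 mL/kg) 30 min before formalin; n = 7–8/group. Licking/biting time scored 15–30 min post-injection (phase II), blind; % antinociception derived relative to vehicle group.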

The test system of data set [7] is Mus musculus. The experiment in a line: Antinociceptive activity in CD1 mouse sciatic nerve injury-induced neuropathic pain model assessed as reduction in mechanical hypersensitivity measured as hind paw withdrawal response at 80 mg/kg, po treated 30 mins before test by von Frey filament test. It counts as functional. The procedure, abridged: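 Male CD1 mice with partial sciatic nerve ligation; habituation 4 days, 2 baseline days, allodynia checked days 5 and 8 (vehicle on day 8). Compound given p.o. (10 mL/kg) on day 15, 30 min before von Frey testing; n = 7–8/group, two independent experiments. Effect referenced to day-8 vehicle threshold and pre-surgery baseline.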

The nature of data set [8]: Thermodynamic solubility of the compound in phosphate buffer at pH 7.4. It is filed as physicochemical. Particulars: read-out: Therm_solubility. In outline:
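Thermodynamic solubility measured from solid compound in phosphate buffer, pH 7.4, quantified by HPLC.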

In data set [9] the test system is Mus musculus. Nature of the data set: Antinociceptive activity in CD1 mouse assessed as reduction in capsaicin-induced mechanical hypersensitivity measured as latency time to paw withdrawal response to upward pressure at 80 mg/kg, po administered 30 mins prior to capsaicin-challenge measured after 45 mins of treatment by von Frey filament test. It is filed as functional. In outline: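 Female CD1 mice habituated 2 h on mesh platform; vehicle 0.5% HPMC or compound p.o. (10 mL/kg) 30 min before i.pl. capsaicin (1 μg in 20 μL 1% DMSO). 15 min after capsaicin, dynamic plantar aesthesiometer filament (0.5 g) applied ≥5 mm from site, 3 trials averaged, 50 s cut-off; n = 8–26. % reduction of hypersensitivity = (LTD−LTV)/(CT−LTV)×100.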

In data set [10] the test system is Mus musculus. Nature of the data set: Antinociceptive activity against formalin-induced pain in CD1 mouse assessed as reduction in mean licking and biting time at 40 mg/kg, ip administered 30 mins before fomalin injection measured during second phase of 15 to 30 mins after formalin challenge. It is filed as functional. The settings on record: route intraperitoneal. In outline: as §2

Data set [11] is described as follows: Apparent permeability across human Caco2 cells at 10 uM after 2 hrs. It is filed as ADME, cell-based. Particulars: Caco-2.
Data set [12] has as its target Voltage-gated inwardly rectifying potassium channel KCNH2 (Homo sapiens, UniProt Q12809).

Converted amounts (≈) assume the structure as drawn.

Sequence of Voltage-gated inwardly rectifying potassium channel KCNH2 (Q12809 whole entry): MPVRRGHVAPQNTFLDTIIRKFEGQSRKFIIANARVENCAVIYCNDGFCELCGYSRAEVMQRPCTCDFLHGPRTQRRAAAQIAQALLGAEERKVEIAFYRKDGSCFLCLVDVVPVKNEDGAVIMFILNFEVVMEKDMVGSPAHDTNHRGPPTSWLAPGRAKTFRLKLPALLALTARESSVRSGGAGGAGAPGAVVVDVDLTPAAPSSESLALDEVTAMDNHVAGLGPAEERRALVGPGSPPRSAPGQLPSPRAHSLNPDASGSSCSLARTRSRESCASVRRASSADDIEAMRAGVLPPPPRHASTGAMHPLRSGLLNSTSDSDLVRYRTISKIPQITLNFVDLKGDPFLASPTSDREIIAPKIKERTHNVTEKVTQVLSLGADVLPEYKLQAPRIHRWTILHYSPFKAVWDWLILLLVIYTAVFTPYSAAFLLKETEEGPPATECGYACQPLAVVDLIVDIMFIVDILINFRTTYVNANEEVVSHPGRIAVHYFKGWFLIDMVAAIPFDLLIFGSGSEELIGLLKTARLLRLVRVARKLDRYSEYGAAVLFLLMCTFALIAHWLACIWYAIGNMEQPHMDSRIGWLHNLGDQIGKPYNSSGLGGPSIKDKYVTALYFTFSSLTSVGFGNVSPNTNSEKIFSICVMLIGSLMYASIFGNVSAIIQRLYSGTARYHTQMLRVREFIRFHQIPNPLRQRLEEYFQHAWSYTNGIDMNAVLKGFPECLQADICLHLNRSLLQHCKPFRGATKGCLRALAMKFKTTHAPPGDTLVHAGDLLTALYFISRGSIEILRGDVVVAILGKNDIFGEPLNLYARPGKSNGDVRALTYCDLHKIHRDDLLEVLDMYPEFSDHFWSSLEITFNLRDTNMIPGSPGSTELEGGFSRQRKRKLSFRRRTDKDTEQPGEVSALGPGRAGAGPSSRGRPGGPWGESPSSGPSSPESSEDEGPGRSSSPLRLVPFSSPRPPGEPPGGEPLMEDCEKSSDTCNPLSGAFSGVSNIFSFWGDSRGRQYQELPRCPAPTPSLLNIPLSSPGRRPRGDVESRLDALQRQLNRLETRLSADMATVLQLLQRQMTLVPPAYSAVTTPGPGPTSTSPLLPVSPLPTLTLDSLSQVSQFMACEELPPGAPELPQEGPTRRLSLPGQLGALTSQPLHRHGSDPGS
Sequence of Sigma non-opioid intracellular receptor 1 (Q99720 whole entry): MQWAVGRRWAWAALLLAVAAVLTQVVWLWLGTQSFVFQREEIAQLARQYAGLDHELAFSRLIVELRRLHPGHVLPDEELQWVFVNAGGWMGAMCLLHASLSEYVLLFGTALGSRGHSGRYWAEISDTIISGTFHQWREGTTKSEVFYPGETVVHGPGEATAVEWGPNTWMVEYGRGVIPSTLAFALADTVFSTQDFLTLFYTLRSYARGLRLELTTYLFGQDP

Turning to `Fc1cccc(-n2cc(NCCN3CCCCCC3)nn2)c1`, the inhibition (usually the percentage by which the read-out fell short of the control) in the data set listed under Cavia porcellus was 86%.

Turning to `CC(=O)N(CCN1CCOCC1)c1cn(-c2ccc(Cl)c(Cl)c2)nn1`, the inhibition constant Ki – broadly, the equilibrium dissociation constant of an inhibitor or competing ligand from its target – in [1] is 388 nM.

In the data set filed under Cavia porcellus, `Fc1ccc(-n2cc(NCCN3CCCCC3)nn2)c(F)c1` showed an inhibition of 53%.

In [2], `CCN(CCN1CCOCC1)c1cn(C23CC4CC(CC(C4)C2)C3)nn1` registered a Ki of 72 nM.

In the case of `c1ccc(Cn2cc(NCCN3CCCCC3)nn2)cc1`, in data set [2], the affinity, expressed as Ki, was 624 nM.

Regarding `c1ccc(Cn2cc(NCCN3CCCCCC3)nn2)cc1`, the inhibition in the data set listed under Cavia porcellus was determined as 75%.

In the case of `Clc1ccc(Cn2cc(NCCN3CCOCC3)nn2)cc1Cl`, the Ki in data set [2] is above 10000 nM. The pKa (in general, the negative logarithm of the acid dissociation constant) in data set [3] was 6.7. The logP (commonly a log measure of how a compound divides between an organic and an aqueous phase) in [4] was 2.4. The microsomal CLint at 10 µM in data set [5] was determined as 2.9 µL/min/mg. Also, the inhibition in vivo (usually the change of the read-out against control, counted positive when it falls) at 80 mg/kg in the data set with Mus musculus [6] was determined as 67%; in the data set with Mus musculus [7], 140%; in the data set on Mus musculus [9] it was 94%. In [8], the solubility thermodynamic is above 4000 µg/mL. The inhibition in vivo at 40 mg/kg in the data set on Mus musculus [10] is 94%. The Papp (commonly a coefficient for how fast a substance crosses the barrier) at 2 h, 10 µM in data set [11] is 46.2 ×10⁻⁶ cm/s.

In the case of `c1ccc(Cn2cc(NCCN3CCOCC3)nn2)cc1`, in data set [1], the Ki is above 1000 nM.

`Fc1cccc(-n2cc(NCCN3CCN(C4CCCCC4)CC3)nn2)c1`: the inhibition in the data set filed under Cavia porcellus came out at 74%.

`Fc1ccc(Cn2cc(NCCN3CCOCC3)nn2)cc1` showed a Ki in data set [1] of 662 nM.

For `Fc1cccc(Cn2cc(NCCN3CCCCC3)nn2)c1`, in the data set filed under Cavia porcellus, the inhibition came to 43%. In data set [12], the IC50 – broadly, the midpoint of a concentration-inhibition curve – was above 10000 nM.

In turn, `Clc1ccc(Cn2cc(NCCN3CCCCCC3)nn2)cc1Cl` displayed an inhibition in the data set filed under Cavia porcellus of 87%.

Consider `Clc1ccc(-n2ccc(NCCN3CCOCC3)n2)cc1Cl`, for which the affinity in data set [2], expressed as Ki, was 562 nM.

For `CCCN(CCN1CCOCC1)c1cn(-c2ccc(Cl)c(Cl)c2)nn1`, in [1], the Ki was 451 nM.

The compound `C[C@@H]1CCC[C@H](C)N1CCNc1cn(Cc2ccc(F)cc2)nn1` had an inhibition in the data set listed under Cavia porcellus of 72%.

Take `Fc1ccc(Cn2cc(NCCN3CCCCC3)nn2)cc1`: the inhibition in the data set listed under Cavia porcellus turned out to be 66%.

In turn, `CCN(CCN1CCOCC1)c1cn(-c2ccc(Cl)c(Cl)c2)nn1` returned a Ki in data set [2] of 55 nM.

In [2], `Fc1ccc(Cn2cc(NCCN3CCCCC3)nn2)cc1F` showed a Ki of 946 nM. Against the preceding compound, the Ki is about 17-fold higher.

For `Cc1cc(OCCN2CCOCC2)nn1-c1ccc2ccccc2c1`, the Ki in data set [2] is above 1000 nM. For the same compound, the microsomal CLint at 10 µM in data set [5] was 3 µL/min/mg. The inhibition in vivo at 80 mg/kg is 66% in the data set on Mus musculus [6], 62% with Mus musculus [7] and 48% with Mus musculus [9]. For the same compound, the inhibition in vivo at 40 mg/kg with Mus musculus [10] was found to be 50%.

In turn, `Clc1ccc(Cn2cc(NCCN3CCCCC3)nn2)cc1Cl` showed a Ki in data set [2] of 69 nM.

The compound `Clc1ccc(-n2cc(NCCN3CCCCC3)nn2)cc1` showed an inhibition in the data set listed under Cavia porcellus of 65%. The same compound had an IC50 in data set [12] of 3100 nM.

On to `Fc1ccc(-n2cc(NCCN3CCCCC3)nn2)cc1F`, for which, in the data set filed under Cavia porcellus, the inhibition amounted to 65%. This compound also showed an IC50 in data set [12] of 2200 nM.

`c1c(NCCN2CCOCC2)nnn1C1CCCCC1`: the Ki in data set [1] was above 1000 nM.

`Fc1cccc(-n2cc(NCCN3CCCCC3)nn2)c1` returned an inhibition in the data set filed under Cavia porcellus of 59%. Further, the IC50 in [12] is 5200 nM.

`CS(=O)(=O)N(CCN1CCOCC1)c1cn(-c2ccc(Cl)c(Cl)c2)nn1`: the Ki in data set [1] is above 1000 nM.

`Clc1ccc(-n2cc(NCCN3CCCCC3)nn2)cc1Cl` yielded a Ki in data set [2] of 323 nM. The compound also showed an IC50 in data set [12] of 1700 nM.

On to `Fc1ccc(-n2cc(NCCN3CCCCC3)nn2)cc1`, for which the inhibition in the data set listed under Cavia porcellus stood at 54%.

For the compound `Fc1ccc(Cn2cc(NCCN3CCOCC3)nn2)cc1F`, affinity in data set [1] was put at a Ki of 878 nM.

Compound `Fc1cccc(-n2cc(NCCN3CCOCC3)nn2)c1` gave a Ki in data set [1] of 781 nM.

Consider `CC(=O)N1CCN(CCNc2cn(Cc3ccc(Cl)c(Cl)c3)nn2)CC1`, for which the Ki in data set [1] was 818 nM.

Take `Clc1ccc(-n2cc(NCCN3CCOCC3)nn2)cc1Cl`: the Ki in data set [2] is above 10000 nM. Further, the pKa in data set [3] worked out at 6.6. Also, the logP in [4] stood at 2.9. Further, the microsomal CLint at 10 µM in data set [5] turned out to be 0.8 µL/min/mg. Besides, the inhibition in vivo at 80 mg/kg with Mus musculus [6] was 62%; in the data set on Mus musculus [7] it was 56%; in the data set with Mus musculus [9], 68%. This compound also displayed an IC50 in [12] above 10000 nM. Besides, the solubility thermodynamic in data set [8] turned out to be 170 µg/mL (≈ 497 µM). The inhibition in vivo at 40 mg/kg with Mus musculus [10] came to 95%. Moreover, the Papp at 2 h, 10 µM in data set [11] turned out to be 51 ×10⁻⁶ cm/s.

Turning to `CC(=O)N(CCN1CCOCC1)c1cn(Cc2ccc(Cl)c(Cl)c2)nn1`, affinity in [1] was put at a Ki of 459 nM.

In [2], `Fc1ccc(Cn2cc(NCCN3CCC(F)(F)CC3)nn2)cc1F` gave a Ki above 10000 nM. For the same compound, in [12], the IC50 was above 10000 nM.

In the data set listed under Cavia porcellus, `Fc1cccc(-n2cc(NCCN3CCCOCC3)nn2)c1` had an inhibition of 47%.

Regarding `Clc1ccc(-n2ccc(NCCN3CCCCC3)n2)cc1Cl`, the Ki in [2] was found to be 91 nM; in data set [1], 10 nM.

As to `Clc1ccc(Cn2cc(NCCN3CCCOCC3)nn2)cc1Cl`, the inhibition in the data set filed under Cavia porcellus stood at 66%.

In [1], `Clc1ccc(Cn2cc(NCCCN3CCOCC3)nn2)cc1Cl` gave a Ki of 508 nM. This lies in the sub-micromolar range.

Compound `Clc1ccc(-n2cc(NCCN3CCCCC3)nn2)c(Cl)c1` registered an inhibition in the data set filed under Cavia porcellus of 62%.

As to `c1c(NCCN2CCOCC2)nnn1C12CC3CC(CC(C3)C1)C2`, in [12], the IC50 was above 10000 nM.

In turn, `Fc1ccc(-n2cc(NCCN3CCC(F)(F)CC3)nn2)cc1F` showed an inhibition in the data set filed under Cavia porcellus of 29%. The same compound displayed an IC50 in [12] above 10000 nM.

With `CN1CCN(CCNc2cn(Cc3ccccc3)nn2)CC1`, the affinity in [1] corresponds to a Ki of 9620 nM.

`CCN(CC)CCNc1cn(Cc2ccccc2)nn1` came in with a Ki in data set [1] of 701 nM.

`Fc1ccc(-n2cc(NCCN3CCOCC3)nn2)cc1F` returned a Ki in data set [1] above 1000 nM.

With `Fc1ccc(Cn2cc(NCCN3CCC(F)(F)CC3)nn2)cc1`, the Ki in data set [2] is above 10000 nM.
